HMGR II inh: inhibitors of class II HMG-CoA reductase from Enterococcus faecalis; purified E. faecalis HMGR, NADPH absorbance 340 nm kinetic; inhibition, % at 10 µM; 190,000 compounds, 0.41% hits;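 active = inhibition above a set limit, the median over all tested compounds plus 3 SD, cut at about 9.5% in these data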;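 also: enzyme runs in reverse so mevalonate oxidation gives rising NADPH absorbance; 0% = complete reaction with DMSO and 100% = background rate lacking mevalonate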
TNAP inh hi DEA: blocks human TNAP under high phosphate acceptor concentration. P05186. purified TNAP, CDP-star luminescence, 1 M DEA. inhibition, % at 20 µM. 200,000 compounds, 0.03% hits. AID 1135;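 active = over 50% inhibition of tissue-nonspecific alkaline phosphatase at 20 µM in the single-dose screen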;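 also: plate controls were DMSO wells for no effect and EDTA-quenched wells as full inhibition for full effect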
Furin inh: human furin inhibition | P09958 | purified furin, fluorogenic substrate cleavage | inhibition, % at 20 µM or 30 µM | 220,000 compounds, 0.061% hits | AID 463115; in the data active = inhibition above about 25%
Target sequence (P09958 108-714 limits assumed): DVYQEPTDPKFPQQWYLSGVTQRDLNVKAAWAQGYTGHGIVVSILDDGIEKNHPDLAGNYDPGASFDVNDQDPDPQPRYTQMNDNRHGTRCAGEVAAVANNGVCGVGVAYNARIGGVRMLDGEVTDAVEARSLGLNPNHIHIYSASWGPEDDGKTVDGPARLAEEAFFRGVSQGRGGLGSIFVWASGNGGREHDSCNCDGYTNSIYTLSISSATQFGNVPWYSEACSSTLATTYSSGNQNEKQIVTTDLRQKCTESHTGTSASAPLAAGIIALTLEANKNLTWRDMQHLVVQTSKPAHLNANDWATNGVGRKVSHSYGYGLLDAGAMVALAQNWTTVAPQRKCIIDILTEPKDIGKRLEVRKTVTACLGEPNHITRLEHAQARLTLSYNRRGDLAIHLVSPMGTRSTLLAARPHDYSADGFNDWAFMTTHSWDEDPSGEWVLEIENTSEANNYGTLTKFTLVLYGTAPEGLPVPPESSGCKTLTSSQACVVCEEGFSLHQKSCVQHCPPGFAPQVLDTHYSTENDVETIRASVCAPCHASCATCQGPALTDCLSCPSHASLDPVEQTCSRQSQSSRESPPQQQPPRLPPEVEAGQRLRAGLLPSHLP
TNAP inh no acc: blocks human TNAP activity with no phosphate acceptor present; inhibition, % at 20 µM; AID 1012; purified TNAP, CDP-star luminescence, 30 min; 200,000 compounds, 0.26% hits;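 active = tissue-nonspecific alkaline phosphatase inhibition above about 50% at 20 µM in the single-dose screen, limit read from the data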;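 also: 0% = DMSO negative control and 100% = EDTA positive control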
TNAP act hi DEA: TNAP (human) activation, high acceptor. activation factor at 20 µM. P05186. purified TNAP, CDP-star luminescence, 1 M DEA, 30 min; active compounds read high; 0 = EDTA background, 1 = DMSO-only activity. 200,000 tested, under 10 active;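 active = activation factor at least 2 at 20 µM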
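Control set: EDTA negative control, DMSO positive control / Assay system: human TNAP / Quantity: TNAP 1/800 final / Evaluation: TNAP activation factor scaled between EDTA and DMSO control wells / Measured by: luminescent substrate turnover signal / Compound dosing: one dose, 20 µM / Times: 30 min enzyme reaction at room temperature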
Pf gamet viab: P. falciparum stage V gametocyte viability inhibition; 150,000 compounds, 0.065% hits; inhibition, % at 10.9 µM; P. falciparum stage V gametocytes, ATP luminescence, 24 h;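 active = inhibition above the mean plus 3 SD of compounds within the control limits, set per campaign, cut at about 38% in these data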;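 also: 0% = DMSO wells and 100% = medium only without gametocytes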
Starred values were filed as active, the others as inactive; nt = not tested or not shown; ! = a repeat was not active. The list is not random: actives were taken first. Their share in the collection is about 0.68%.

SMILES	HMGR II inh	TNAP inh hi DEA	Furin inh	TNAP inh no acc	TNAP act hi DEA	Pf gamet viab
O=C(Cc1c[nH]c2ccccc12)N1CCc2ccccc21	-1	-1	35*	-10	1	4
CN(C)/C=C(\C#N)C(=O)N/N=C/c1ccc(Cl)cc1	-1	-3	-7	-8	1	1
CCC(=O)n1nc(-c2ccc(OC)cc2)nc1N	1	-3	-25	51*	1	nt
c1ccc(-c2ccc(-c3[nH]ncc3CN3CCC(N4CCSCC4)CC3)cc2)cc1	-1	-2	-21	-9	1	15
CC(=O)c1cc(C(=O)N2CCc3c([nH]c4ccccc34)C2C2CCCCC2)[nH]n1 (centres undefined)	-11	-9	-17	-10	1.1	34
CC1=C(C(=O)OC(C)C)C(c2ccc(C)o2)NC(=O)N1 (centres undefined)	11*	-6	-26	-15	1.1	nt
CCCc1nn2c(N)c(/C=C3\C=Nc4ccccc43)c(=O)nc2s1	-2	5	-17	58*	1	-37
Cc1cccc(C)c1OCc1nnc2c3cnn(C)c3ncn12	-5	-2	-6	74*	1	-36
O=C(CSc1n[nH]c(-c2ccccc2Cl)n1)NCc1cccc(C(=O)O)c1	-5	0	-14	93*	1	-2
CCOC(=O)C1=NN(C(=O)COc2ccccc2)C(O)(c2ccc(Br)cc2)C1 (centres undefined)	-1	2	-1	51*	1	-5
CCCOP(=O)(OCCC)C1(Nc2ccc(C)cc2)CCCCC1	-1	-4	26*	3	1	nt
O=C(c1cccs1)N(c1ccc(F)cc1)C1C=CS(=O)(=O)C1 (centres undefined)	17*	-5	-28	-4	1	12
CCOc1ncccc1C(=O)N1CCCSC1=Nc1ccc(C(C)=O)cc1	-7	1	-15	-2	1	-1
CCOc1ccccc1NS(=O)(=O)c1ccc2oc(=O)ccc2c1	nt	nt	nt	nt	nt	0
COc1ccc(Cc2nnc3c4cnn(C)c4ncn23)cc1	-3	-3	-18	35	1	nt
CCc1ccc(NC(=O)CSCc2ccc(C(=O)O)cc2)cc1	21*	-5	-25	-9	1.1	-35
NCCSC1CC(=O)N(Cc2ccc(F)cc2)C1=O (centres undefined)	10*	-6	-24	-36	1.1	-1
COC(=O)c1ccc(N2C(=O)C3CC(C)=C(C)CC3C2=O)cc1 (centres undefined)	-7	-1	-16	1	1	25
CCN(CC)C(=O)COc1ccc(S(=O)(=O)N2CCCC2)cc1	nt	nt	nt	nt	nt	-4
CCN(Cc1ccncc1)Cc1c(O)ccc2cc(Br)ccc12	15*	0	-25	-11	1	-3
CCCNC(=O)[C@H](C)NC(=O)c1ccc(Br)cc1	3	-6	-16	-12	1.1	25
Cn1cccc1/C=N/N1CCN(Cc2cccc3ccccc23)CC1	nt	nt	-9	nt	nt	8
Cc1ccc(Cc2cnc(NC(=O)C3=NCCN3)s2)cc1	-4	-3	-6	-118	1	4
COc1ccc(C(=O)N2CCC(C(=O)Nc3ccccc3C)CC2)cc1OC	10*	-5	-25	-5	1.1	-20
O=C(/C=C/c1ccccc1[N+](=O)[O-])Nc1cccnc1	1	0	-14	-17	1	nt
SMILES	HMGR II inh	TNAP inh hi DEA	Furin inh	TNAP inh no acc	TNAP act hi DEA	Pf gamet viab
CCOC(=O)c1ccc(N2C(=O)CC(SCC(=O)Nc3ccc(S(N)(=O)=O)cc3)C2=O)cc1 (centres undefined)	5	3	-29	33	1	-12
COC(=O)c1c(N2C(=O)[C@H]3[C@@H](C2=O)[C@]2(C(=O)Nc4c(C)cccc42)N2CCC[C@@H]32)sc(C)c1C	0	0	-23	-3	1	nt
Cc1cc2ncn(S(=O)(=O)N3CCOCC3)c2cc1C	-4	-7	27*	10	1.1	nt
O=C(O)CCCCCn1c(SCC(=O)N2CCCC2)nc2ccsc2c1=O	2	-2	-9	-8	1	-13
CN(CC1CCCO1)S(=O)(=O)c1ccc(C(=O)NCc2ccccc2)cc1 (centres undefined)	-7	-4	-21	-15	1	-1
CCc1ccccc1S(=O)(=O)Cc1ccc(C(=O)NCc2cccs2)o1	9.8*	-6	-36	-9	1.1	nt
Cc1ccc(Cl)cc1NC(=O)COC(=O)C12CC3CC(CC(C3)C1)C2	14*!	0	-9	-4	1	11
CCCC(=O)NC(=S)Nc1ccc(Cl)cn1	29*	-2	-16	-10	1	11
